The IC50 is the concentration that inhibits the measured activity by half. High values mean lower potency, low ones higher potency.

These results are taken from BindingDB's records for doi:10.1021/jm9802620 (University of Washington, 1998).

The target of test [1] is Glyceraldehyde-3-phosphate dehydrogenase (GAPDH). In words: Inhibitory activity measured for Glyceraldehyde-3-phosphate dehydrogenase (GAPDH) in Leishmania. mexicana. In short, it runs like this:
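Recombinant glycosomal GAPDH of L. mexicana, T. cruzi or T. brucei; human enzyme from erythrocytes. NADH formation followed at 340 nm, 21 °C, in 0.1 M triethanolamine-HCl pH 7.6 with DTT, NaN3, MgSO4, EDTA, 10 mM K2HPO4, 0.8 mM glyceraldehyde-3-phosphate, 0.19 mM NAD+, 5% DMSO. Reaction started with enzyme. IC50 from 0–1 min initial rates at ≥5 inhibitor levels versus DMSO control.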

For test [2] the target is unchanged. In words: Inhibitory activity was measured for Glyceraldehyde-3-phosphate dehydrogenase (GAPDH) in Leishmania. mexicana.

The molecule `Nc1ccc(CNc2ncnc3c2ncn3C2O[C@H](CO)[C@@H](O)[C@H]2O)cc1` (stereo not given in full) had an IC50 in test [1] of 3.1 mM.
The molecule `Cc1cccc(CNc2ncnc3c2ncn3C2O[C@H](CO)[C@@H](O)[C@H]2O)c1` (stereo not given in full) showed a 50% inhibitory concentration (IC50) in test [1] of 0.7 mM.
Take `OC[C@H]1OC(n2cnc3c(N[C@@H]4CCCc5ccccc54)ncnc32)[C@H](O)[C@@H]1O` (stereo not given in full): the IC50 in test [1] is 0.36 mM. Compared with the last molecule, the IC50 is about 1.9-fold lower.
Turning to `CC(C)=CCNc1ncnc2c1ncn2C1O[C@H](CO)[C@@H](O)[C@H]1O` (stereo not given in full), the IC50 in test [1] is greater than 5 mM.
In turn, `CC(C)CCNc1ncnc2c1ncn2C1O[C@H](CO)[C@@H](O)[C@H]1O` (stereo not given in full) came in with an IC50 in test [2] of 3.7 mM.
